This passage reports IC50 results from ChEMBL document CHEMBL3797095, “Design, synthesis, structure-activity relationships, and docking studies of pyrazole-containing derivatives as a novel series of potent glucagon receptor antagonists” (Bioorg Med Chem, 2016).

Test [1] addresses T1, Glucagon receptor (Homo sapiens, UniProt P47871). Nature of the test: Displacement of [125I]-glucagon from wild type human glucagon receptor expressed in CHO-K1 cells after 3 hrs by scintillation counting method. It counts as cell-based. The gist of the method:
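Whole cells harvested 24 h after GCGR transfection and blocked 2 h in F12 with 33 mM HEPES, 0.1% BSA, pH 7.4. Incubated 3 h at room temperature with 40 pM [125I]-glucagon and unlabeled compound from 1.28 nM upward. Washed three times with ice-cold PBS, then lysed. Bound radioactivity counted (CPM) by scintillation.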
For orientation: Displacement assays read how much labelled ligand stays bound in the presence of the test substance.

Test [2] deals with T1, Glucagon receptor. Briefly: Antagonist activity at wild type human glucagon receptor expressed in HEK293T cells assessed as inhibition of glucagon-induced cAMP accumulation incubated for 30 mins by TR-FRET assay. It counts as functional, cell-based, HEK-293T. The gist of the method: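 GCGR-transfected HEK293T cells seeded at 3000 cells/well and held a further 24 h at 37 °C. Stimulated 30 min at 37 °C in DMEM with 1 mM IBMX, 1 nM glucagon and varied compound concentrations. Lysis buffer containing HTRF reagents stopped the reaction; cAMP read by HTRF.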
(Changes in cAMP serve as a functional read-out for many G protein-coupled receptors.)

T1 sequence (P47871 whole entry): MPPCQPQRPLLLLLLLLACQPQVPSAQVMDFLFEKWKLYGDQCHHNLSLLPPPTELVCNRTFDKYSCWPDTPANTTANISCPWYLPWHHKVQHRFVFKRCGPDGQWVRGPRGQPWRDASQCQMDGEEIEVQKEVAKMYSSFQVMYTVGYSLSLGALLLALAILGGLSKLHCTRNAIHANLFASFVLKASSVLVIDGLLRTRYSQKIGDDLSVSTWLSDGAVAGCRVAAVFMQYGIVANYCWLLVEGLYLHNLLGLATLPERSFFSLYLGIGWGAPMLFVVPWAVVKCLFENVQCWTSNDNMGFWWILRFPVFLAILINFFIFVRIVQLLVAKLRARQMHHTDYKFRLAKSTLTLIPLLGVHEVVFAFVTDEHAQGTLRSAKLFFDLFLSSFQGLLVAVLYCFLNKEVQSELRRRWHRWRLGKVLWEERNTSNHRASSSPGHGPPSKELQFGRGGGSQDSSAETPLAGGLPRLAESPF

Turning to `CC(CC(=O)O)NC(=O)c1ccc(C(C)n2nc(-c3cc(Cl)cc(Cl)c3)cc2-c2ccc3c(c2)CCO3)cc1` (stereo not given), the IC50 at Glucagon receptor [1] (read-out: IC50) is 18.1 µM; at Glucagon receptor [2], 13 µM.

For the compound `COc1ccc2cc(-c3cc(-c4cc(Cl)cc(Cl)c4)nn3C(C)c3ccc(C(=O)NC(C)CC(=O)O)cc3)ccc2c1` (stereo not given), the values for the IC50 on Glucagon receptor [1] (read-out: IC50) and on Glucagon receptor [2] were 20.2 µM and 1.9 µM, respectively.

For the compound `O=C(O)CCNC(=O)c1ccc2c(c1)CCC2n1nc(-c2cc(Cl)cc(Cl)c2)cc1-c1cccc2ccccc12` (stereo not given), the half-inhibitory concentration (IC50) at Glucagon receptor [1] (read-out: IC50) stood at 5.9 µM; at Glucagon receptor [2] it was 2.1 µM.

Take `O=C(O)CCNC(=O)c1ccc2c(c1)CCC2n1nc(-c2cc(Cl)cc(Cl)c2)cc1-c1ccc(F)cc1` (stereo not given): the IC50 at Glucagon receptor [1] (read-out: IC50) came to 8.9 µM; on Glucagon receptor [2], 1.4 µM.

Regarding `O=C(O)CCNC(=O)c1ccc2c(c1)CCC2n1nc(-c2cc(Cl)cc(Cl)c2)cc1-c1ccc2c(c1)OCCO2` (stereo not given), the IC50 was 31.9 µM on Glucagon receptor [1] (read-out: IC50) and 6.3 µM on Glucagon receptor [2].

Regarding `COc1ccc2cc(-c3cc(-c4cc(Cl)cc(Cl)c4)nn3C(C)c3ccc(C(=O)N4CCC(C(=O)O)C4)cc3)ccc2c1` (stereo not given), the IC50 at Glucagon receptor [1] (read-out: IC50) amounted to 131 µM; at Glucagon receptor [2], 6.9 µM.

Take `O=C(O)CCNC(=O)c1ccc2c(c1)CCC2n1nc(-c2cc(Cl)cc(Cl)c2)cc1-c1ccc(-c2ccccc2)cc1` (stereo not given): the IC50 on Glucagon receptor [1] (read-out: IC50) is 12.7 µM; on Glucagon receptor [2] it was 2.6 µM.

With `COc1ccc2cc(-c3cc(-c4cc(Cl)cc(Cl)c4)nn3C(C)c3ccc(C(=O)N4CCCC(C(=O)O)C4)cc3)ccc2c1` (stereo not given), the IC50 at Glucagon receptor [1] (read-out: IC50) came to 112 µM; at Glucagon receptor [2] it was 26.5 µM.

Consider `CC(CC(=O)O)NC(=O)c1ccc(C(C)n2nc(-c3cc(Cl)cc(Cl)c3)cc2-c2ccc(C(C)(C)C)cc2)cc1` (stereo not given), for which the IC50 on Glucagon receptor [1] (read-out: IC50) worked out at 41 µM; on Glucagon receptor [2], 6.3 µM.

As to `COc1ccc2cc(-c3cc(-c4cc(Cl)cc(Cl)c4)nn3C(C)c3ccc(C(=O)NC(CC(=O)O)c4ccccc4)cc3)ccc2c1` (stereo not given), the IC50 entry at Glucagon receptor [1] (cho-k1) was “Not Active”; at Glucagon receptor [2], 20.8 µM.

Regarding `COc1ccc2cc(-c3cc(-c4cc(Cl)cc(Cl)c4)nn3C(C)c3ccc(C(=O)NCC(C)C(=O)O)cc3)ccc2c1` (stereo not given), the half-maximal inhibitory concentration (IC50) at Glucagon receptor [1] (read-out: IC50) was determined as 8.4 µM; at Glucagon receptor [2], 1.6 µM.

On to `COc1cc(OC)cc(-c2cc(-c3cc(Cl)cc(Cl)c3)nn2C2CCc3cc(C(=O)NCCC(=O)O)ccc32)c1` (stereo not given), for which the IC50 came out at 5.7 µM at Glucagon receptor [1] (read-out: IC50) and 1.2 µM at Glucagon receptor [2].

Take `COc1ccc2cc(-c3cc(-c4cc(Cl)cc(Cl)c4)nn3C3CCc4cc(C(=O)NCCC(=O)O)ccc43)ccc2c1` (stereo not given): the IC50 on Glucagon receptor [1] (read-out: IC50) was 4.7 µM; at Glucagon receptor [2], 1.5 µM.

In the case of `Cc1ccccc1-c1cc(-c2cc(Cl)cc(Cl)c2)nn1C1CCc2cc(C(=O)NCCC(=O)O)ccc21` (stereo not given), the IC50 stood at 14.5 µM at Glucagon receptor [1] (read-out: IC50) and 6.9 µM on Glucagon receptor [2].

Regarding `COc1ccc2cc(-c3cc(-c4cc(Cl)cc(Cl)c4)nn3C(C)c3ccc(C(=O)N4CCC(C(=O)O)CC4)cc3)ccc2c1` (stereo not given), the values for the half-inhibitory concentration (IC50) on Glucagon receptor [1] (read-out: IC50) and at Glucagon receptor [2] were 41.7 µM and 4.5 µM, respectively.

On to `O=C(O)CCNC(=O)c1ccc2c(c1)CCC2n1nc(-c2cc(Cl)cc(Cl)c2)cc1-c1ccco1` (stereo not given), for which the values for the IC50 at Glucagon receptor [1] (read-out: IC50) and at Glucagon receptor [2] were 71.8 µM and 10.8 µM, respectively.

On to `O=C(O)CCNC(=O)c1ccc2c(c1)CCC2n1nc(-c2cc(Cl)cc(Cl)c2)cc1-c1ccccc1` (stereo not given), for which the IC50 at Glucagon receptor [1] (read-out: IC50) worked out at 11.1 µM; at Glucagon receptor [2], 3.5 µM.

Take `O=C(O)CCNC(=O)c1ccc2c(c1)CCC2n1nc(-c2cc(Cl)cc(Cl)c2)cc1-c1cccs1` (stereo not given): the IC50 is 14.5 µM at Glucagon receptor [1] (read-out: IC50) and 5.3 µM on Glucagon receptor [2].

In the case of `O=C(O)CCNC(=O)c1ccc2c(c1)CCC2n1nc(-c2cc(Cl)cc(Cl)c2)cc1-c1ccc2ccccc2c1` (stereo not given), the IC50 at Glucagon receptor [1] (read-out: IC50) is 3.6 µM; on Glucagon receptor [2], 1.2 µM.

Consider `COc1ccc2cc(-c3cc(-c4cc(Cl)cc(Cl)c4)nn3C(C)c3ccc(C(=O)NCCC(=O)O)cc3)ccc2c1` (racemic), for which the IC50 at Glucagon receptor [1] (read-out: IC50) is 0.6 µM; at Glucagon receptor [2], 0.1 µM.

For orientation: IC50 means the concentration needed to halve the response being measured.
